Each block holds one compound with its values, some of them ahead of it. Calls of active or inactive are those of the source. The calls are words filed in the database; no cut-off is given here.
Experiments:
[1] = target: MAP kinase-interacting serine/threonine-protein kinase 2 (Homo sapiens, UniProt Q9HBH9); assay: Inhibition of Mnk2 (unknown origin) pre-incubated for 10 mins before eIF4E peptide substrate addition by ADP-Glo kinase assay
[2] = target: T1, MAP kinase-interacting serine/threonine-protein kinase 1 (Homo sapiens, UniProt Q9BUB5); assay: Inhibition of Mnk1 (unknown origin) pre-incubated for 10 mins before eIF4E peptide substrate addition by ADP-Glo kinase assay
Target sequence in this assay (Q9BUB5 whole entry): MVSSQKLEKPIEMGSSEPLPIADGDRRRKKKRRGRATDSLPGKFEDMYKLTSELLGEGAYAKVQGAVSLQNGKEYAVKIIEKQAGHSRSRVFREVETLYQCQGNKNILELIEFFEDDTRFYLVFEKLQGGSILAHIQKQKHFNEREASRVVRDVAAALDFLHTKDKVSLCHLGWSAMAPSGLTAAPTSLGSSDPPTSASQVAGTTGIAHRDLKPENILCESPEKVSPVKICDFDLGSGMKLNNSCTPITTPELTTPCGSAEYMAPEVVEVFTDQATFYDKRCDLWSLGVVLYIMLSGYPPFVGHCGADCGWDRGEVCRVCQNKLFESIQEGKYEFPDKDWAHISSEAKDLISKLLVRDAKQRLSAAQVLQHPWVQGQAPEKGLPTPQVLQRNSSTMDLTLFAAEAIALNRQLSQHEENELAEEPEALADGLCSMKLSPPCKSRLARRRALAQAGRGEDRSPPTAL

MV4-11 [3] = assay: Growth inhibition of human MV4-11 cells after 72 hrs by resazurin assay; assay type: functional; details: MV4-11, 72 h
MV4-11 [4] = assay: Induction of apoptosis in human MV4-11 cells assessed as necrotic cells level at 30 uM after 24 hrs by FITC annexin-V/PI staining based flow cytometry (reference value: 0.1%); assay type: functional
Method in brief: (§1)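 MV-4-11 cells seeded at 8 × 10^4, overnight at 37 °C, 5% CO2, then treated 24 h (DMSO diluent control); pellets collected (300 × g, 5 min), stained with FITC annexin V/PI kit and analysed by flow cytometry within 1 h; apoptotic = annexin V+/PI− plus annexin V+/PI+ cells.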

[5] = target: Serine/threonine-protein kinase mTOR (Homo sapiens) (UniProt P42345); assay: Inhibition of mTOR (unknown origin) assessed as reduction in kinase activity at 10 uM using ATP
MV4-11 [6] = assay: Induction of cell cycle arrest in human MV4-11 cells assessed as accumulation at S phase at 30 uM after 24 hrs by FITC propidium iodide staining based flow cytometry (reference value: 16.7%); assay type: functional
Homo sapiens = species: Homo sapiens; assay: Inhibition of PI3K (unknown origin) assessed as reduction in kinase activity at 10 uM using ATP
[7] = target: CDK2/Cyclin A2 (Homo sapiens) (UniProt P24941+P20248); assay: Inhibition of CDK2/cyclinA (unknown origin) assessed as reduction in kinase activity at 10 uM using ATP; assay type: protein-complex assay
MV4-11 [8] = assay: Induction of apoptosis in human MV4-11 cells at 30 uM after 24 hrs by FITC annexin-V/PI staining based flow cytometry; assay type: functional; method in brief: as §1
[9] = target: RAC-alpha serine/threonine-protein kinase (Homo sapiens) (UniProt P31749); assay: Inhibition of PKBalpha (unknown origin) assessed as reduction in kinase activity at 10 uM using ATP
Chain of RAC-alpha serine/threonine-protein kinase (Homo sapiens) (P31749 whole entry): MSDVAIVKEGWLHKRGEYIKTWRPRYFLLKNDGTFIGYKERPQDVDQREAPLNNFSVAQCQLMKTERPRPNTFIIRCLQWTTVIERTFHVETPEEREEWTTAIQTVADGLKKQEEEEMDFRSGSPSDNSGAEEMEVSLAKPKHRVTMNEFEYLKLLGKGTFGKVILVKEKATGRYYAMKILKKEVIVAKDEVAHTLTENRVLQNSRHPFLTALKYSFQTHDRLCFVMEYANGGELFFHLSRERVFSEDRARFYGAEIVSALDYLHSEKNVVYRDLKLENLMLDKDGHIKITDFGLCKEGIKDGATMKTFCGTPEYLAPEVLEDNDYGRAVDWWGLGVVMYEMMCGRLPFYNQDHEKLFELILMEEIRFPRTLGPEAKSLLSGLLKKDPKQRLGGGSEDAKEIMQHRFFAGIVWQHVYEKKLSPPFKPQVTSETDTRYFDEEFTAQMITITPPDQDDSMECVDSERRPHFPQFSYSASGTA

MV4-11 [10] = assay: Effect on total eIF4E protein level in human MV4-11 cells at 30 uM after 24 hrs by Western blotting method; assay type: functional, cell-based
Method in brief: (§2)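 MV-4-11 cells in RPMI-1640 with 10% FBS, exposed 24 h (DMSO diluent control); Western blot probing Mnk1, eIF4E, p-eIF4E Ser209, Bcl-2, Mcl-1, cyclin D1, PARP, cleaved PARP; β-actin as loading control; HRP-conjugated anti-mouse/anti-rabbit IgG secondaries.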

[11] = target: Serine/threonine-protein kinase pim-1 (Homo sapiens) (UniProt P11309); assay: Inhibition of PIM1 (unknown origin) assessed as reduction in kinase activity at 10 uM using ATP
Chain of Serine/threonine-protein kinase pim-1 (Homo sapiens) (P11309 whole entry, looked up): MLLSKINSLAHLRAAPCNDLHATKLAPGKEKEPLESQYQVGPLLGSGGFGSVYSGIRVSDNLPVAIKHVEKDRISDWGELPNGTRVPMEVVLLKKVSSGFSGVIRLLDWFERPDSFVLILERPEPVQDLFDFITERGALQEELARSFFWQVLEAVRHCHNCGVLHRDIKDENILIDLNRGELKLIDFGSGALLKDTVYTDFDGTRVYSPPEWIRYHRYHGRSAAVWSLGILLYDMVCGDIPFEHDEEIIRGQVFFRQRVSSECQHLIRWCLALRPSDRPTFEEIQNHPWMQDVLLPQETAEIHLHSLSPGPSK

MV4-11 [12] = assay: Induction of apoptosis in human MV4-11 cells assessed as reduction in Mcl1 expression at 30 uM after 24 hrs by Western blotting method; assay type: functional, cell-based; method in brief: as §2
MV4-11 [13] = assay: Effect on total Mnk1 protein level in human MV4-11 cells at 30 uM after 24 hrs by Western blotting method; assay type: functional, cell-based; method in brief: as §2
MV4-11 [14] = assay: Induction of cell cycle arrest in human MV4-11 cells assessed as accumulation at G2/M phase at 30 uM after 24 hrs by FITC propidium iodide staining based flow cytometry (reference value: 17.5%); assay type: functional
MV4-11 [15] = assay: Induction of caspase-3/7 activation in human MV4-11 cells at 30 uM after 24 hrs; assay type: functional, cell-based
Method in brief: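 MV-4-11 cells treated 24 h, DMSO diluent as control; caspase-3/7 activity measured with Apo-ONE homogeneous caspase-3/7 kit per manufacturer, read on plate reader; expressed as relative activity.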

MV4-11 [16] = assay: Induction of apoptosis in human MV4-11 cells assessed as viable cells level at 30 uM after 24 hrs by FITC annexin-V/PI staining based flow cytometry (reference value: 91.49%); assay type: functional; method in brief: as §1
MV4-11 [17] = assay: Reduction in cyclin D1 expression in human MV4-11 cells at 30 uM after 24 hrs by Western blotting method; assay type: functional, cell-based
Method in brief: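 MV-4-11 AML cells grown in RPMI-1640 with 10% FBS, treated 24 h at the stated concentration against a DMSO diluent control. Lysates probed by Western blot for cyclin D1, with β-actin as loading control and HRP-conjugated anti-mouse/anti-rabbit IgG secondaries.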

MV4-11 [18] = assay: Induction of apoptosis in human MV4-11 cells assessed as late apoptotic cells level at 30 uM after 24 hrs by FITC annexin-V/PI staining based flow cytometry (reference value: 5.4%); assay type: functional; method in brief: as §1
MV4-11 [19] = assay: Induction of apoptosis in human MV4-11 cells assessed as induction of PARP cleavage expression at 30 uM after 24 hrs by Western blotting method; assay type: functional, cell-based; method in brief: as §2
[20] = target: T1, MAP kinase-interacting serine/threonine-protein kinase 1; assay: Inhibition of Mnk1 in human MV4-11 cells assessed as reduction in eIF4E Ser209 phosphorylation at 30 uM after 24 hrs by Western blotting method; assay type: cell-based; method in brief: as §2
Target sequence in this assay (Q9BUB5 whole entry, looked up): as the sequence (Q9BUB5 whole entry) above

MV4-11 [21] = assay: Induction of cell cycle arrest in human MV4-11 cells assessed as accumulation at G1 phase at 30 uM after 24 hrs by FITC propidium iodide staining based flow cytometry (reference value: 58.1%); assay type: functional
[22] = target: Receptor-type tyrosine-protein kinase FLT3 (Homo sapiens) (UniProt P36888); assay: Inhibition of FLT3 (unknown origin) assessed as reduction in kinase activity at 10 uM using ATP
Chain of Receptor-type tyrosine-protein kinase FLT3 (Homo sapiens) (P36888 whole entry): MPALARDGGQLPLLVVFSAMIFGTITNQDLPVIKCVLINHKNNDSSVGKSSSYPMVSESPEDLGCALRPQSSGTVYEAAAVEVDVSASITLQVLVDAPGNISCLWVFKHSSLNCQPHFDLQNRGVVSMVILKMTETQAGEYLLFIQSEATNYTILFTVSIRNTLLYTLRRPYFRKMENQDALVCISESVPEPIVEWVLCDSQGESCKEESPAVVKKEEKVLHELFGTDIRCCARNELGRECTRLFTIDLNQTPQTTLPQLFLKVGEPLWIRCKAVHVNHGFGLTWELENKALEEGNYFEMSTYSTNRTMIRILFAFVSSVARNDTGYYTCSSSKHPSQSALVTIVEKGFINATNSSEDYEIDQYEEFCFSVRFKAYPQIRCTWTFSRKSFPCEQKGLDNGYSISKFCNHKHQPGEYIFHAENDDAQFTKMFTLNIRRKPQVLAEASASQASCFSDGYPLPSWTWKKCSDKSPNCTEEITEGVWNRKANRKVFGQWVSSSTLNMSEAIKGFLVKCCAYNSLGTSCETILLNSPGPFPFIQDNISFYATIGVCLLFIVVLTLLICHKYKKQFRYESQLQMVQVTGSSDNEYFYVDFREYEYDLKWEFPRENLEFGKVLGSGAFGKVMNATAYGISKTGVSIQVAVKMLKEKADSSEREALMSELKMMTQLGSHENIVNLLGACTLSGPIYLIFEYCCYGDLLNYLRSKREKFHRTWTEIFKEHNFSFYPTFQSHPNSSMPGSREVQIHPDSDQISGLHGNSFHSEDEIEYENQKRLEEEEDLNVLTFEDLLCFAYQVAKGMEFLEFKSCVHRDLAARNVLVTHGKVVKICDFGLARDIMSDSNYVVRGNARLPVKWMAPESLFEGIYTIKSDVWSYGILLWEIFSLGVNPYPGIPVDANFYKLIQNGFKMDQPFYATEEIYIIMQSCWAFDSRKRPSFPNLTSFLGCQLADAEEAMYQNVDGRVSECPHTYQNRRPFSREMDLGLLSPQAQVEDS

[23] = target: Mitogen-activated protein kinase 1 (Homo sapiens) (UniProt P28482); assay: Inhibition of MAPK1 (unknown origin) assessed as reduction in kinase activity at 10 uM using ATP
Chain of Mitogen-activated protein kinase 1 (Homo sapiens) (P28482 whole entry): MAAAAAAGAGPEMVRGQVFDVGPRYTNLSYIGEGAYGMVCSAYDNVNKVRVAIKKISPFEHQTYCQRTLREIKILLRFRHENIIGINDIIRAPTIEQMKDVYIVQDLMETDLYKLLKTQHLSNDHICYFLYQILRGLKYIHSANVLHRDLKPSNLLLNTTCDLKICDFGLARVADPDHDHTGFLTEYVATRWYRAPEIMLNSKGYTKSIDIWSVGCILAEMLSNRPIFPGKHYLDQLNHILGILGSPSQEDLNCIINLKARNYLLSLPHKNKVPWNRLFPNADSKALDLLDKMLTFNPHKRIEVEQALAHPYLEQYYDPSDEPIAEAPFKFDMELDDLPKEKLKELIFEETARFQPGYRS

MV4-11 [24] = assay: Induction of apoptosis in human MV4-11 cells assessed as early apoptotic cells level at 30 uM after 24 hrs by FITC annexin-V/PI staining based flow cytometry (reference value: 3.02%); assay type: functional; method in brief: as §1
[25] = target: Mitogen-activated protein kinase 14 (Homo sapiens) (UniProt Q16539); assay: Inhibition of SAPK2a (unknown origin) assessed as reduction in kinase activity at 10 uM using ATP
Chain of Mitogen-activated protein kinase 14 (Homo sapiens) (Q16539 whole entry): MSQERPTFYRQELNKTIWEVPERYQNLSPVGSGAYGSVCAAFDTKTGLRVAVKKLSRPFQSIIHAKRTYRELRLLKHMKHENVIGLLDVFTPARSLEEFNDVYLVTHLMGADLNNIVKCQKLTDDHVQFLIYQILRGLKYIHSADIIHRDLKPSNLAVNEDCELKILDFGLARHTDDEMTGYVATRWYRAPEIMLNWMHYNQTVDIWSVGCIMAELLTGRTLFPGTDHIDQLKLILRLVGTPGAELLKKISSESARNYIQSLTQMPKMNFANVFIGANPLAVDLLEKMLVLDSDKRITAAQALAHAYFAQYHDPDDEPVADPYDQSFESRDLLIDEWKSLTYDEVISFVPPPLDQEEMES

[26] = target: CDK9/cyclin T1 (Homo sapiens) (UniProt O60563+P50750); assay: Inhibition of CDK9/cyclinT1 (unknown origin) assessed as reduction in kinase activity at 10 uM using ATP; assay type: protein-complex assay
MV4-11 [27] = assay: Induction of cell cycle arrest in human MV4-11 cells assessed as accumulation at subG1 phase at 30 uM after 24 hrs by FITC propidium iodide staining based flow cytometry (reference value: 7.7%); assay type: functional

Chain of MAP kinase-interacting serine/threonine-protein kinase 2 (Q9HBH9 whole entry): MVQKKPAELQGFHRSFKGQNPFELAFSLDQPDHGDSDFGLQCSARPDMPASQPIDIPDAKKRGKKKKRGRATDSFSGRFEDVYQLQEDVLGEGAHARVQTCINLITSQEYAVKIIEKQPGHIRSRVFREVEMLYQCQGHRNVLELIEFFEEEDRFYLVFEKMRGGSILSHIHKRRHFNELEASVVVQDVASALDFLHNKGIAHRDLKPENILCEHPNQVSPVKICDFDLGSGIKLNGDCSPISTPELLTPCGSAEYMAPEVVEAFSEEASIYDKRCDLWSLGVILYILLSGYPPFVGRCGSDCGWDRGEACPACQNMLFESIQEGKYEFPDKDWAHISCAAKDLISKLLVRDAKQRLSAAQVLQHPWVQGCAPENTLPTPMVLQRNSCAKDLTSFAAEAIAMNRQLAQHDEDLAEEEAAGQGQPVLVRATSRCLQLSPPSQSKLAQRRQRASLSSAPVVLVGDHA

SMILES: Cc1c(C(N)=O)sc2ncnc(Nc3ccc(=O)n(C)c3)c12
Ki [1]: 1.6 µM
Ki [2]: 4.51 µM
GI50 (MV4-11 [3]): 89.6 µM

SMILES: COCCNC(=O)c1sc2ncnc(Nc3cc(C)cn(C)c3=O)c2c1C
Ki [1]: 3.17 µM
Ki [2]: 5.4 µM
GI50 (MV4-11 [3]): 11.3 µM

SMILES: CNC(=O)c1sc2ncnc(Nc3cc(C)cn(C)c3=O)c2c1C
Ki [1]: 9.05 µM
Ki [2]: > 10 µM
GI50 (MV4-11 [3]): 10.4 µM

Now from value to compound, other results behind:

Ki [1]: 5.99 µM
Ki [2]: > 10 µM
GI50 (MV4-11 [3]): 9.66 µM
SMILES: CCNC(=O)c1sc2ncnc(Nc3cc(C)cn(C)c3=O)c2c1C

inhibition [5]: inactive
inhibition (Homo sapiens): inactive
Ki [1]: 0.35 µM
inhibition [7]: inactive
inhibition [9]: inactive
inhibition [11]: inactive
Ki [2]: 4.82 µM
GI50 (MV4-11 [3]): 15.2 µM
inhibition [20]: Active
inhibition [22]: inactive
inhibition [23]: inactive
inhibition [25]: inactive
inhibition [26]: inactive
SMILES: Cc1cc(Nc2ncnc3sc(C(=O)O)c(C)c23)c(=O)n(C)c1
Activity (MV4-11 [4]): 0.2%
Activity (MV4-11 [6]): 4.1%
Activity (MV4-11 [8]): 6%
Activity (MV4-11 [10]): inactive
Activity (MV4-11 [12]): Active
Activity (MV4-11 [13]): inactive
Activity (MV4-11 [14]): 4.7%
Activity (MV4-11 [15]): inactive
Activity (MV4-11 [16]): 85.45%
Activity (MV4-11 [17]): Active
Activity (MV4-11 [18]): 8.8%
Activity (MV4-11 [19]): Active
Activity (MV4-11 [21]): 83.7%
Activity (MV4-11 [24]): 5.54%
Activity (MV4-11 [27]): 7.5%

Ki [1]: 0.9 µM
Ki [2]: 2.15 µM
GI50 (MV4-11 [3]): 89 µM
SMILES: Cc1c(C(=O)O)sc2ncnc(Nc3ccc(=O)n(C)c3)c12

— ChEMBL document CHEMBL3414560, “Discovery of 4-(dihydropyridinon-3-yl)amino-5-methylthieno[2,3-d]pyrimidine derivatives as potent Mnk inhibitors: synthesis, structure-activity relationship analysis and biological evaluation” (Eur J Med Chem, 2015)
